# pEC50, pIC50: −log10 of the molar value.
# Columns and labels:
# SH-SY5Y = test: Cytotoxicity against human SH-SY5Y cells measured after 48 hrs by MTT assay; type: cell-based
# [1] = Cytotoxicity against human SH-SY5Y cells assessed as cell viability at 1 uM measured after 48 hrs by MTT assay relative to control; type: cell-based; settings: read-out: Activity
# [2] = target: Nicotinamide phosphoribosyltransferase (Mus musculus, UniProt Q99KQ4); test: Inhibition of recombinant mouse wild-type NAMPT expressed in bacterial expression system using PRPP as substrate in presence of mouse NMNAT-3 measured for 1 hr by fluorescence assay
# Nicotinamide phosphoribosyltransferase, sequence (Q99KQ4 whole entry): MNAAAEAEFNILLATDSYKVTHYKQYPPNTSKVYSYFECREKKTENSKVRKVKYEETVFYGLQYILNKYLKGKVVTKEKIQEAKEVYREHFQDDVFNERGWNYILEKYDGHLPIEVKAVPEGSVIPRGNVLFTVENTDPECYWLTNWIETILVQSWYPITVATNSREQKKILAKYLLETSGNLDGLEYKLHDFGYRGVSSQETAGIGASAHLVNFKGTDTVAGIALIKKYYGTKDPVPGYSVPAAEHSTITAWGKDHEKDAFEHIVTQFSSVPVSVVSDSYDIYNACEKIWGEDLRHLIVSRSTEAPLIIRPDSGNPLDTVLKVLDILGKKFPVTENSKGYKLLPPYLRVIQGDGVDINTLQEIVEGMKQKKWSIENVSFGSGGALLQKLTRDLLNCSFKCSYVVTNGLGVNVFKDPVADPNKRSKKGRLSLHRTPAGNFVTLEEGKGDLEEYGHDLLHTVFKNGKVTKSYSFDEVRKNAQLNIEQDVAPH
# Outline: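 In vitro NAMPT enzymatic assay run as concentration-response curves, with IC50 derived from the curves. Mean ± SD of three independent experiments (n = 6).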
# [3] = Kinetic aqueous solubility of the compound in 80:20 PBS/acetonitrile solution at 200 to 500 uM by HTS assay; type: physicochemical; settings: read-out: Kinetic_solubility
# [4] = Permeability across apical side to basolateral side in human Caco2 cells at 30 uM after 4 hrs by HPLC analysis; type: ADME, cell-based; settings: caco-2, 4 h
# Outline: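 Caco-2 monolayer used to measure apical-to-basal transfer, reported as % permeability and Papp. Terbutaline served as the positive control; n = 3.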
# [5] = Selectivity ratio of EC50 for cytotoxicity against human SH-SY5Y cells to IC50 for recombinant mouse wild-type NAMPT expressed in bacterial expression system; type: cell-based
# [6] = target: Nicotinamide phosphoribosyltransferase (Homo sapiens) (UniProt P43490); test: Inhibition of NAMPT in human SH-SY5Y cells assessed as reduction in NAD levels at 100 nM measured after 16 hrs by diaphorase and resazurin dye based fluorescence assay relative to control; type: cell-based
# Nicotinamide phosphoribosyltransferase (Homo sapiens), sequence (P43490 whole entry, looked up): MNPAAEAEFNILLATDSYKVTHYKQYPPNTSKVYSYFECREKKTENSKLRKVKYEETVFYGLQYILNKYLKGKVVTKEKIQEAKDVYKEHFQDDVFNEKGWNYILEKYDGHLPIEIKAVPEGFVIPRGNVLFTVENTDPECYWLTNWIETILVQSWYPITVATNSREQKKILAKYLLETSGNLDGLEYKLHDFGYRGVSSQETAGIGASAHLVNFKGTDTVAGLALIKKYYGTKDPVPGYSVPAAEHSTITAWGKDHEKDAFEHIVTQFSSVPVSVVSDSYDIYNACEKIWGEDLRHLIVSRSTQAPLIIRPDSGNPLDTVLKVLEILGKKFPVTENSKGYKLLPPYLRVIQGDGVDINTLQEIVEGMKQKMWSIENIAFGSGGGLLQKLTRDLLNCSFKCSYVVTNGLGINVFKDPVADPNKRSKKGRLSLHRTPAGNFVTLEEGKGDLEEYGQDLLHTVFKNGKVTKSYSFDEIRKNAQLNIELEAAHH
# Outline: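 SH-SY5Y cells treated at 100 nM for 16 h, then NAD level reduction measured as % of control. Mean ± SD of two independent experiments (n = 6).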
# [7] = Toxicity in Crl:CD Sprague-Dawley rat heart assessed as hypereosinophilia at 100 mg/kg, ip administered once daily for 5 days by hematoxylin and eosin staining based microscopic analysis; type: organism-based; settings: in vivo, 120 h
# [8] = Kinetic aqueous solubility of the compound in 80:20 PBS/acetonitrile solution at 200 uM by HTS assay; type: physicochemical; settings: buffer
# [9] = Toxicity in Crl:CD Sprague-Dawley rat heart assessed as increase in cardiomyocytes cytoplasmic vacuolation at 100 mg/kg, ip administered once daily for 5 days by hematoxylin and eosin staining based microscopic analysis; type: organism-based; settings: in vivo, 120 h
# [10] = Toxicity in Crl:CD Sprague-Dawley rat heart assessed as interstitial expansion at 100 mg/kg, ip administered once daily for 5 days by hematoxylin and eosin staining based microscopic analysis; type: organism-based; settings: in vivo, 120 h
# [11] = Toxicity in Crl:CD Sprague-Dawley rat retina at 100 mg/kg, ip administered once daily for 5 days by hematoxylin and eosin staining based microscopic analysis; type: organism-based; settings: in vivo, 120 h
# TK6 [12] = test: Genotoxicity in human TK6 cells assessed as induction of DNA damage up to 1000 uM by GreenScreen assay; type: toxicity, cell-based
# [13] = Drug metabolism in Wistar Han rat liver microsomes assessed as pyridine N-oxidation at 50 uM measured after 60 mins […] by LC-ESI/MS analysis; type: ADME, Microsome; settings: 1 h
# [14] = Thermodynamic solubility of compound in water after 24 hrs by LC-UV based shake flask method; type: physicochemical; settings: buffer
# Outline: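 Thermodynamic water solubility measured by saturation shake flask, with the concentration of the saturated solution reported.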
# [15] = Drug metabolism in Wistar Han rat liver microsomes assessed as oxidative N-dealkylation at 50 uM measured after 60 mins […] by LC-ESI/MS analysis; type: ADME, Microsome; settings: 1 h
# [16] = Drug metabolism in human liver microsomes assessed as pyridine N-oxidation at 50 uM measured after 60 mins […] by LC-ESI/MS analysis; type: ADME, Microsome; settings: 1 h
# Lymphocyte [17] = test: Genotoxicity in human primary lymphocytes in presence of S9 fraction by GreenScreen assay; type: toxicity, cell-based
# [18] = Drug metabolism in Wistar Han rat liver microsomes assessed as aliphatic hydroxylation of paraffin linker at 50 uM measured after 60 mins […] by LC-ESI/MS analysis; type: ADME, Microsome; settings: 1 h
# [19] = Drug metabolism in human liver microsomes assessed as oxidative N-dealkylation at 50 uM measured after 60 mins […] by LC-ESI/MS analysis; type: ADME, Microsome; settings: 1 h
# [20] = Drug metabolism in human liver microsomes assessed as aliphatic hydroxylation of paraffin linker at 50 uM measured after 60 mins […] by LC-ESI/MS analysis; type: ADME, Microsome; settings: 1 h
# Lymphocyte [21] = test: Genotoxicity in human primary lymphocytes assessed as induction of DNA damage up to 1000 uM by GreenScreen assay; type: toxicity, cell-based
# TK6 [22] = test: Genotoxicity in human TK6 cells in presence of S9 fraction by GreenScreen assay; type: toxicity, cell-based
Compound,pEC50 (SH-SY5Y),"viability at 48 h, 1 µM [1] [%]",pIC50 [2],solubility kinetic [3] [µM],also measured
O=C(NCCCCCCCn1cc(-c2cccnc2)nn1)c1ccccc1-c1c[nH]nn1,7.06,23.5,7.37,–,–
O=C(O)c1cccc(-c2ccccc2C(=O)NCCCCCCCn2cc(-c3cccnc3)nn2)c1,< 6.30,78.4,< 6.30,–,–
O=C(NCCCCCCCn1cc(-c2cccnc2)nn1)c1ccccc1-n1cc(CN2CCC(O)CC2)nn1,< 5.00,91.7,7.38,200 to 500,permeability [4]: < 1%; Selectivity ratio [5]: 200; inhibition [6]: 30%
O=C(NCCCCCCCn1cc(-c2cccnc2)nn1)c1ccccc1-c1cccnc1,7.44,15.1,7.55,–,–
O=C(/C=C/c1cccnc1)NCCCCC1CCN(C(=O)c2ccccc2)CC1 [DAPORINAD],8.60,9.7,–,–,Activity [7]: Toxic; Kinetic_solubility [8]: Soluble; Activity [9]: Toxic; permeability [4]: 20.5%; Activity [10]: Non-Toxic; Activity [11]: Non-Toxic
O=C(NCCCCCCCn1cc(-c2cccnc2)nn1)c1ccccc1-n1cc(CN(CCO)CCO)nn1,< 6.30,37.8,7.13,200 to 500,–
CN(C)Cc1cn(-c2ccccc2C(=O)NCCCCCCCn2cc(-c3cccnc3)nn2)nn1,6.54,86.6,7.37,200 to 500,–
O=C(NCCCCCCCn1cc(-c2cccnc2)nn1)c1ccccc1-n1cc(CN2CCOCC2)nn1,< 6.30,30,7.30,200 to 500,–
O=C(NCCCCCCCn1cc(-c2cccnc2)nn1)c1ccccc1-c1ccccc1,–,–,–,–,Activity (TK6 [12]): Non-Toxic; Drug metabolism [13]: Metabolite_Detected; Therm_solubility [14]: Soluble; Kinetic_solubility [8]: Soluble; Drug metabolism [15]: Metabolite_Detected; Drug metabolism [16]: Metabolite_Detected; LEC (Lymphocyte [17]): 125 µM; Drug metabolism [18]: Metabolite_Detected; Drug metabolism [19]: Metabolite_Detected; Drug metabolism [20]: Metabolite_Detected; Activity (Lymphocyte [21]): Non-Toxic; MTC (TK6 [22]): 125 µM
NC(=O)c1ccccc1-c1ccccc1C(=O)NCCCCCCCn1cc(-c2cccnc2)nn1,6.54,65.7,7.06,–,–

# — ChEMBL document CHEMBL4359872, “Identification of potent triazolylpyridine nicotinamide phosphoribosyltransferase (NAMPT) inhibitors bearing a 1,2,3-triazole tail group” (Eur J Med Chem, 2019)
